Source: PubChem BioAssay (several laboratories)
pPAFAH inh: pPAFAH (human) enzyme inhibition. recombinant pPAFAH, FP-rhodamine probe fluorescence polarization. AID 463082. inhibition, % at 3.39 µM. 330,000 tested, 1.5% active. Q13093;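 active means inhibition above the mean inhibition across the screen plus 3 SD, cut at about 25% in these data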;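 further: inhibitors block binding of the rhodamine activity-based probe so polarization drops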
Target sequence (Q13093 whole entry, looked up): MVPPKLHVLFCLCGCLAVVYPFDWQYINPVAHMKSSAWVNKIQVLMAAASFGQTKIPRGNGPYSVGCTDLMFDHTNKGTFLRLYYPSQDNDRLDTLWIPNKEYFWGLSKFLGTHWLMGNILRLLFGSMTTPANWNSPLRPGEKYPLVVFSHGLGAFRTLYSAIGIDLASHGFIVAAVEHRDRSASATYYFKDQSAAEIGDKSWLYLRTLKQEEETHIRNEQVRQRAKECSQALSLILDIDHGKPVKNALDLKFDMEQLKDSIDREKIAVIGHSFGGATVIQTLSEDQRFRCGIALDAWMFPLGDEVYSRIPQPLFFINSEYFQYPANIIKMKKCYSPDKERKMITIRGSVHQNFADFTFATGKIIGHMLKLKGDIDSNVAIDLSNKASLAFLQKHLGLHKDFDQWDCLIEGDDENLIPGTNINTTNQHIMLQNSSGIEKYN
PAFAH2 inh: PAFAH2 (human) inhibition; inhibition, % at 3.39 µM; Q99487; recombinant PAFAH2, FP-rhodamine activity probe, fluorescence polarization; 340,000 tested, 0.99% active;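 active means inhibition above the mean over all tested compounds plus 3 SD, cut at about 30% in these data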;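 further: inhibitors block probe labeling of enzyme so polarization drops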
PREPL inh: inhibitors of human prolyl oligopeptidase-like enzyme PREPL; Q4J6C6; recombinant PREPL, fluorescence polarization activity-based probe; inhibition, % at 5.96 µM; 320,000 tested, 0.68% active; in the data active means inhibition above about 43%
Apaf-1 inh: inhibitors of human Apaf-1 apoptosome | inhibition, % at 20 µM | reconstituted apoptosome caspase-3 activity, DEVD-Rh110 fluorescence | AID 489030 | 330,000 tested, 0.71% active | O14727; active means inhibition of at least 40% at 20 µM
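Assay system – apoptosome proteins · Medium – Hepes buffer, pH 7.5 · Also added – cytochrome c with DEVD-Rh110 · Timing – 30 min compound preincubation, 50 min activation, room temperature · Detection – Rh110 fluorescence, excitation 480 nm, emission 540 nm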
PAFAH1B2 FP inh: PAFAH1B2 (human) inhibition | recombinant PAFAH1B2, FP-rhodamine activity probe, fluorescence polarization | inhibition, % at 3.39 µM | P68402 | 340,000 tested, 1.2% active;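 active means inhibition above the mean of all tested compounds plus 3 SD, cut at about 24% in these data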
PAFAH1B3 inh: blocks human PAF acetylhydrolase 1B catalytic subunit 3; 340,000 tested, 0.28% active; recombinant PAFAH1B3, FP-rhodamine probe, fluorescence polarization; inhibition, % at 3.39 µM; AID 492972; Q15102;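 active means inhibition above the screen-wide average of all tested compounds plus 3 SD, cut at about 25% in these data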
Target sequence (Q15102 whole entry, looked up): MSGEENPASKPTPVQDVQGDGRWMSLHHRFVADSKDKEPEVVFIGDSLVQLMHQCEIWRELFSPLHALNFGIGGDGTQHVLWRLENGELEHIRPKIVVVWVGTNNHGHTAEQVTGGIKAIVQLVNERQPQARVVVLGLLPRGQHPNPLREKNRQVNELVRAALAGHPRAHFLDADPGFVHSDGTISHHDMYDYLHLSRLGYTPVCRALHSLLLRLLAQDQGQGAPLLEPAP
PAFAH1B3 confirm: confirmation of human PAFAH1B3 inhibitors; shares compounds with PAFAH1B3 inh; recombinant PAFAH1B3, FP-Rh activity-based probe, fluorescence polarization; inhibition, % at 3.39 µM; 390 tested, 30% active;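 active means average inhibition over triplicate runs above the hit cutoff set in the earlier primary screen, cut at about 25% in these data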
Large screens that a line does not name were inactive (follow-up assays come after a bar, where shown); ! = a repeat was not active. Hits are enriched below; roughly 3.5% of the tested compounds scored in any of these assays.

Cc1cc(C(=O)OCC(=O)Nc2cccc(S(N)(=O)=O)c2)c(C)o1	none
O=C1/C(=C\c2ccc(O)cc2)SC(=S)N1c1cccnc1	none
Oc1ccc(CCNc2c3ccccc3nc3ccccc23)cc1O	PAFAH1B3 inh 39.9 | PAFAH1B3 confirm 33.0
Nc1ncnc2c1ncn2[C@@H]1O[C@H](CNCC#Cc2ccccc2)[C@@H](O)[C@H]1O	none
Cc1ccc(C(=O)OCC(=O)N2CCCc3ccccc32)cc1C	none (no result: pPAFAH inh, PREPL inh)
Nc1c(O)cccc1C(=O)O	Apaf-1 inh 53.4, PAFAH1B3 inh 29.8 | PAFAH1B3 confirm inactive
O=C(NCc1ccncc1)C(=O)Nc1nc2ccccc2s1	none
O=C1C(Cl)=C(Nc2ccc(O)cc2)C(=O)c2ccccc21	PAFAH1B3 inh 26.9 | PAFAH1B3 confirm inactive
Cc1ccc(S(=O)(=O)NC(=O)Nc2ccc(C)cc2C)cc1	PAFAH1B3 inh 28 (no result: pPAFAH inh, PREPL inh) | PAFAH1B3 confirm inactive
COCCCNC(=O)CSc1nc2cc(S(=O)(=O)N3CCCCC3)ccc2o1	none
COc1ccc(NC(=O)c2cccc(N3C(=O)c4ccc(C(=O)Nc5ccc(OC)c(O)c5)cc4C3=O)c2)cc1O	PAFAH1B3 inh 26.1 | PAFAH1B3 confirm inactive
C#CC1(NC(=O)NC(C)C)CCCCC1	none
CCc1ccc(NC(=O)NNC(=O)c2ccc3ccccc3c2O)cc1	PAFAH1B3 inh 36.3 (no result: pPAFAH inh, PREPL inh) | PAFAH1B3 confirm 74.0
Nc1ccc2c(c1)C(=NO)c1ccccc1-2	none (no result: pPAFAH inh, PREPL inh, Apaf-1 inh)
CC(C)(C)N1CC(OC(N)=O)C1	none
Cc1cccc(NC(=O)CSc2nnc(-c3ccco3)n2CC2CCCO2)n1 (centres undefined)	none
O=C1Nc2ccc(Br)cc2C12NNc1ccccc1O2 (centres undefined)	pPAFAH inh 29.4, PAFAH1B3 inh 27.4 | PAFAH1B3 confirm inactive
COC(=O)NN=C1CCC(c2ccccc2)CC1 (centres undefined)	none (no result: pPAFAH inh, PREPL inh)
Cc1ccc(/C=C2\SC(=S)N(C3CCS(=O)(=O)C3)C2=O)o1 (centres undefined)	none
O=c1cc(-c2ccc(O)cc2)oc2cc(O)cc(O)c12	none
Cc1ccc(NC2=CC(=O)C(=O)c3ccccc32)cc1	Apaf-1 inh 87, PAFAH1B3 inh 25 | PAFAH1B3 confirm inactive
C(=C1c2ccccc2-c2ccccc21)c1ccncc1	none (no result: pPAFAH inh, PREPL inh, Apaf-1 inh)
Cc1cccc(N2CCN(C(=O)c3c(Cl)cnn3C)CC2)c1C	none
CC(=O)Nc1sc(C)c(C)c1C(=O)OCC(=O)N(CC(C)C)c1c(N)n(Cc2ccccc2)c(=O)[nH]c1=O	none
CCc1nnc(N/N=C/c2cc(Br)c(O)cc2O)n1N	PAFAH1B3 inh 25.6 | PAFAH1B3 confirm inactive
CCC(=O)OCn1nnc2ccccc2c1=O	none
CCOc1cc2c(C#N)c(N3CCCC3)nc(N)c2c(N)n1	none
C=CC(=O)N=c1sc2ccccc2n1-c1ccccc1	PAFAH1B3 inh 55 | PAFAH1B3 confirm 47
NC1=C(Br)C(=O)c2ncccc2C1=O	PAFAH1B3 inh 58.5 (no result: pPAFAH inh, PREPL inh, Apaf-1 inh) | PAFAH1B3 confirm 40.9
CCN(CC)c1ccc(NC2=C(Cl)C(=O)c3ccccc3C2=O)cc1	PAFAH1B3 inh 25.8 (no result: Apaf-1 inh) | PAFAH1B3 confirm 35.6
Cc1nc(N)nc(N)c1Oc1ccc(Cl)cc1	none (no result: pPAFAH inh, PREPL inh, Apaf-1 inh)
O=S(=O)(Nc1nc2ccccc2nc1NCCO)c1cccc(Cl)c1	PAFAH1B3 inh 26.4 | PAFAH1B3 confirm inactive
O=C(NCc1ccc(F)cc1)C(c1ccc(Cl)cc1)N(C(=O)c1csnn1)C1CC1 (centres undefined)	none
COC(=O)N/N=C1/C/C(=N\NC(=O)OC)c2ccccc21	PAFAH1B3 inh 38.4 | PAFAH1B3 confirm inactive
CCOc1ccccc1/C=C\c1nc(O)c([N+](=O)[O-])c(=O)[nH]1	PAFAH1B3 inh 28.3 | PAFAH1B3 confirm inactive
COC(=O)C(C)NC(=O)C12CC3CC(CC(C3)C1)C2 (centres undefined)	none
O=C1NC(=O)c2cc(Br)cc3cccc1c23	PAFAH1B3 inh 45.6 | PAFAH1B3 confirm 52.7
Cc1ccnc(N2C(=O)c3cccc4c([N+](=O)[O-])ccc(c34)C2=O)c1	PAFAH1B3 inh 31.0 | PAFAH1B3 confirm 41.0
COc1cc(-c2c(C#N)c(N)nc3c2c(C)nn3-c2ccc(C)c(C)c2)cc(OC)c1OC	none
CC(=O)c1cccc(NC(=O)COC(=O)c2ccccn2)c1	none
O=C1c2cccc3c([N+](=O)[O-])ccc(c23)C(=O)N1Cc1cccnc1	PAFAH1B3 inh 47.2 (no result: pPAFAH inh, PREPL inh, Apaf-1 inh) | PAFAH1B3 confirm 47.5
O=c1c(=Nc2ccccc2O)c(=O)c2ccccc12	PAFAH1B3 inh 49.5 | PAFAH1B3 confirm inactive
Cc1cc(NC2=CC(=O)C(=O)c3ccccc32)no1	PAFAH1B3 inh 33 (no result: pPAFAH inh, PREPL inh, Apaf-1 inh) | PAFAH1B3 confirm 34
COc1cc2sc3cc(NCCCN4CCOCC4)ccc3c(=O)c2cc1OC	PAFAH1B3 inh 27.7 | PAFAH1B3 confirm inactive
O=C(CSc1nc2ccsc2c(=O)n1CC1CCC(C(=O)O)CC1)c1ccc(Cl)cc1 (centres undefined)	PAFAH1B3 inh 26.8 | PAFAH1B3 confirm inactive
CCCC(=O)NC1=C(Cl)C(=O)c2ccccc2C1=O	PAFAH1B3 inh 37.6 (no result: pPAFAH inh, PREPL inh, Apaf-1 inh) | PAFAH1B3 confirm inactive
O=c1c(O)c(-c2ccc(O)cc2)oc2cc(O)cc(O)c12	PAFAH1B3 inh 29.6 | PAFAH1B3 confirm inactive
CC1CCCC(NC(=O)COC(=O)c2ccccc2Sc2ccccc2C#N)C1C (centres undefined)	none
O=C(COC(=O)c1ccc([N+](=O)[O-])s1)c1ccc[nH]1	PAFAH1B3 inh 32.8 | PAFAH1B3 confirm 26.2
COc1ccc(/C=C2\C(=O)NC(=O)c3ccccc32)cc1OC	PAFAH1B3 inh 40.0 (no result: pPAFAH inh, PREPL inh, Apaf-1 inh) | PAFAH1B3 confirm inactive
O=C(Nc1ccc(F)c(Cl)c1)Nc1csc2ccccc12	PAFAH1B3 inh 30.4 | PAFAH1B3 confirm inactive
C[C@@H]1O[C@@H](Oc2c(-c3ccc(O)c(O)c3)oc3cc(O)cc(O)c3c2=O)[C@H](O)[C@H](O)[C@H]1O	PAFAH1B3 inh 26.8! | PAFAH1B3 confirm inactive
O=[N+]([O-])c1cc(Br)c(Nc2ccccc2)c([N+](=O)[O-])c1	PAFAH1B3 inh 36 | PAFAH1B3 confirm 29
CCCCn1c(N)c(N(CCC(C)C)C(=O)C2=NN(c3ccccc3)C(=O)CC2)c(=O)[nH]c1=O	none
O=[N+]([O-])c1ccc(N/N=C/c2c[nH]c3ccccc23)c(S(=O)(=O)Nc2ccc(Cl)cc2)c1	PAFAH1B3 inh 30.2 | PAFAH1B3 confirm inactive
Cc1ccccc1NS(=O)(=O)c1cc(C(=O)NCc2ccco2)ccc1C	none
Cc1cc(O)c(S(=O)(=O)c2ccccc2)c(C)c1NS(=O)(=O)c1ccccc1	none
COc1ccc(NC(=O)CCCN2C(=O)/C(=C\c3ccco3)SC2=S)cc1	none (no result: Apaf-1 inh)
